From ChEMBL document CHEMBL1152649, “Synthesis, cytotoxicity and human telomerase inhibition activities of a series of 1,2-heteroannelated anthraquinones and anthra[1,2-d]imidazole-6,11-dione homologues” (2009)
Activity calls are given as the source filed them. The rule behind the calls is not given here.

How the values were obtained:
MCF7 [1] = assay: Antiproliferative activity against human MCF7 cells assessed as cell growth at 10 uM; assay type: functional; conditions: read-out: Activity
Method in brief: (§1)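 NCI 60 cell line panel, single-dose screen (10^-5 M) run by the developmental therapeutics program protocol. Results are given as growth percent of treated cells relative to untreated control cells for each line.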

UACC-257 = assay: Growth inhibition of human UACC257 cells; assay type: functional
Method in brief: (§2)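 Assayed in the NCI 60 human cancer cell line panel under the Developmental Therapeutics Program protocol. For each line, dose–response curves were plotted against log10 drug concentration. In the one-dose screen at 10^-5 M, growth was given as percent of untreated control cells, and mean graph midpoint values were averaged.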

TK-10 [2] = assay: Growth inhibition of human TK10 cells; assay type: functional; method in brief: as §2
NCI-H226 = assay: Growth inhibition of human NCI-H226 cells; assay type: functional
Method in brief: (§3)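 NCI 60 cancer cell line screen run per the Developmental Therapeutics Program protocol. Dose–response curves were plotted against log10 drug concentration for each cell line within its subpanel, and mean graph midpoint values were calculated.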

MDA-MB-468 = assay: Antiproliferative activity against human MDA-MB-468 cells assessed as cell growth at 10 uM; assay type: functional; conditions: read-out: Activity; method in brief: as §1
MCF7 [3] = assay: Growth inhibition of human MCF7 cells; assay type: functional; method in brief: as §3
NCI-H460 = assay: Antiproliferative activity against human NCI-H460 cells assessed as cell growth at 10 uM; assay type: functional; conditions: read-out: Activity; method in brief: as §1
LOX IMVI [4] = assay: Growth inhibition of human LOXIMVI cells; assay type: functional; method in brief: as §3
LOX IMVI [5] = assay: Antiproliferative activity against human LOXIMVI cells assessed as cell growth at 10 uM; assay type: functional; conditions: read-out: Activity; method in brief: as §1
T47D = assay: Growth inhibition of human T47D cells; assay type: functional; method in brief: as §2
MOLT-4 = assay: Growth inhibition of human MOLT4 cells; assay type: functional; method in brief: as §3
HCC 2998 = assay: Antiproliferative activity against human HCC2998 cells assessed as cell growth at 10 uM; assay type: functional; conditions: read-out: Activity; method in brief: as §1
SF-268 = assay: Growth inhibition of human SF268 cells; assay type: functional; method in brief: as §2
[6] = target: Telomerase reverse transcriptase (Homo sapiens) (UniProt O14746); assay: Inhibition of telomerase in human H1299 cells up to 100 uM by TRAP assay; assay type: cell-based
Sequence of Telomerase reverse transcriptase (Homo sapiens) (O14746 whole entry): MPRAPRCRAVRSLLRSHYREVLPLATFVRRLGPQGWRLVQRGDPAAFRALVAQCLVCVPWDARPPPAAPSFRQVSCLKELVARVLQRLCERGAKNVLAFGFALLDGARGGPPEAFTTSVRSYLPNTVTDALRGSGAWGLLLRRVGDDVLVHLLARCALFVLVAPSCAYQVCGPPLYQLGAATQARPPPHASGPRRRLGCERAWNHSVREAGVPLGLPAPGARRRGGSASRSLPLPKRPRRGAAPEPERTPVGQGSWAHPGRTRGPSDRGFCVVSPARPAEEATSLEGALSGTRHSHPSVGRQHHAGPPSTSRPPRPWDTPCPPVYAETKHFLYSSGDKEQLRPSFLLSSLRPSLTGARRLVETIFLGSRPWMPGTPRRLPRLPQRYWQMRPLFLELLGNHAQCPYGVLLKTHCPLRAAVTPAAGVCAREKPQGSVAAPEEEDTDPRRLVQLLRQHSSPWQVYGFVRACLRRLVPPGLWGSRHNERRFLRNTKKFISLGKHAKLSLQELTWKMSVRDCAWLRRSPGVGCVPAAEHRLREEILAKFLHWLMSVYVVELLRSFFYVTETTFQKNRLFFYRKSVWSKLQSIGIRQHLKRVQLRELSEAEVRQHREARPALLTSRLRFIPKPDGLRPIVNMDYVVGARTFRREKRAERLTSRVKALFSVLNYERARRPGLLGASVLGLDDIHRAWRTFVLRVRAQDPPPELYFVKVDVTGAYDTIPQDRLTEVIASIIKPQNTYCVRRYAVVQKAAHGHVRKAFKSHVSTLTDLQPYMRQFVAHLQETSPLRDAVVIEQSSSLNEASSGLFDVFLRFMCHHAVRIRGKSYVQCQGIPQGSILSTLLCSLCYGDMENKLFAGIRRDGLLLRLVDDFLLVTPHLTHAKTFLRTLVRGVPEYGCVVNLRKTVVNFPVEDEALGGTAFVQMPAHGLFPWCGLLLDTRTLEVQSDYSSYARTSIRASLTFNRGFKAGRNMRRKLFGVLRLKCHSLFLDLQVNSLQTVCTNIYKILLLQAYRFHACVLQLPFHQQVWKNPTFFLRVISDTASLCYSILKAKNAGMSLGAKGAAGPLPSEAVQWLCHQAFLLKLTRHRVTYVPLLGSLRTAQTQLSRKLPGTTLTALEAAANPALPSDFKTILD
Method in brief: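 PCR-based telomeric repeat amplification protocol (TRAP). The telomerase source was total lysate of H1299 lung cancer cells, with protein measured against BSA standards. Controls were extract without inhibitor and RNase A-treated extract.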

SK-MEL-5 = assay: Growth inhibition of human SK-MEL-5 cells; assay type: functional; method in brief: as §2
MDA-MB-231 = assay: Antiproliferative activity against human MDA-MB-231 cells assessed as cell growth at 10 uM; assay type: functional; conditions: read-out: Activity; method in brief: as §1
A549 [7] = assay: Growth inhibition of human A549 cells; assay type: functional; method in brief: as §3
OVCAR-8 [8] = assay: Antiproliferative activity against human OVCAR8 cells assessed as cell growth at 10 uM; assay type: functional; conditions: read-out: Activity; method in brief: as §1
NCI-H322M = assay: Antiproliferative activity against human NCI-H322M cells assessed as cell growth at 10 uM; assay type: functional; conditions: read-out: Activity; method in brief: as §1
OVCAR-8 [9] = assay: Growth inhibition of human OVCAR8 cells; assay type: functional; method in brief: as §3
BT-549 = assay: Growth inhibition of human BT549 cells; assay type: functional; method in brief: as §3
A498 = assay: Growth inhibition of human A498 cells; assay type: functional; method in brief: as §3
[10] = target: Telomerase reverse transcriptase (Homo sapiens) (UniProt O14746); assay: Inhibition of TERT in human H1299 cells assessed as residual transcriptional activity at 100 uM after 24 hrs by SEAP reporter gene assay; values are per cent of control
U-251 = assay: Growth inhibition of human U251 cells; assay type: functional; method in brief: as §2
SF-539 = assay: Growth inhibition of human SF539 cells; assay type: functional; method in brief: as §2
ACHN [11] = assay: Antiproliferative activity against human ACHN cells assessed as cell growth at 10 uM; assay type: functional; conditions: read-out: Activity; method in brief: as §1
HOP-62 = assay: Growth inhibition of human HOP62 cells; assay type: functional; method in brief: as §3
KM12 [12] = assay: Growth inhibition of human KM12 cells; assay type: functional; method in brief: as §3
A549 [13] = assay: Antiproliferative activity against human A549 cells assessed as cell growth at 10 uM; assay type: functional; conditions: read-out: Activity; method in brief: as §1
ACHN [14] = assay: Growth inhibition of human ACHN cells; assay type: functional; method in brief: as §3
K562 = assay: Growth inhibition of human K562 cells; assay type: functional; method in brief: as §3
PC-3 = assay: Growth inhibition of human PC3 cells; assay type: functional; method in brief: as §2
UO-31 = assay: Antiproliferative activity against human UO31 cells assessed as cell growth at 10 uM; assay type: functional; conditions: read-out: Activity
Method in brief: (§4)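 NCI 60 cell line panel, single dose (10^-5 M), run per the Developmental Therapeutics Program protocol (one dose mean graph). Each result is the growth percentage of treated cells relative to untreated control cells.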

SNB-75 = assay: Growth inhibition of human SNB75 cells; assay type: functional; method in brief: as §2
HCT-15 = assay: Growth inhibition of human HCT15 cells; assay type: functional; method in brief: as §3
TK-10 [15] = assay: Antiproliferative activity against human TK10 cells assessed as cell growth at 10 uM; assay type: functional; conditions: read-out: Activity; method in brief: as §4
OVCAR-3 = assay: Growth inhibition of human OVCAR-3 cells; assay type: functional; method in brief: as §3
HOP-92 = assay: Growth inhibition of human HOP92 cells; assay type: functional; method in brief: as §3
OVCAR-5 = assay: Growth inhibition of human OVCAR5 cells; assay type: functional; method in brief: as §3
KM12 [16] = assay: Antiproliferative activity against human KM12 cells assessed as cell growth at 10 uM; assay type: functional; conditions: read-out: Activity; method in brief: as §1
[17] = read-out: LC50 (the source's name)

O=C1c2ccccc2C(=O)c2c1ccc1nccnc21
growth at 10 µM (MCF7 [1]): 39.7%
GI50 (UACC-257): 13 µM
TGI (UACC-257): 68.3 µM
CC50 (UACC-257; [17]): > 100 µM
GI50 (TK-10 [2]): 5 µM
TGI (TK-10 [2]): > 100 µM
CC50 (TK-10 [2]; [17]): > 100 µM
GI50 (NCI-H226): 16.6 µM
TGI (NCI-H226): 95.2 µM
CC50 (NCI-H226; [17]): > 100 µM
growth at 10 µM (MDA-MB-468): 75.3%
GI50 (MCF7 [3]): 0.72 µM
TGI (MCF7 [3]): 29.8 µM
CC50 (MCF7 [3]; [17]): > 100 µM
growth at 10 µM (NCI-H460): 31.7%
GI50 (LOX IMVI [4]): 4.2 µM
TGI (LOX IMVI [4]): 38.9 µM
CC50 (LOX IMVI [4]; [17]): > 100 µM
growth at 10 µM (LOX IMVI [5]): 44.2%
GI50 (T47D): 12.6 µM
LC50 (T47D): > 100 µM
TGI (T47D): 75.1 µM
GI50 (MOLT-4): 3.65 µM
TGI (MOLT-4): > 100 µM
CC50 (MOLT-4; [17]): > 100 µM
growth at 10 µM (HCC 2998): -7.15%
GI50 (SF-268): 4.98 µM
TGI (SF-268): > 100 µM
CC50 (SF-268; [17]): > 100 µM
inhibition [6]: inactive
GI50 (SK-MEL-5): 3.93 µM
TGI (SK-MEL-5): 17.1 µM
CC50 (SK-MEL-5; [17]): 44.4 µM
growth at 10 µM (MDA-MB-231): 81.4%
GI50 (A549 [7]): 4.53 µM
TGI (A549 [7]): > 100 µM
CC50 (A549 [7]; [17]): > 100 µM
growth at 10 µM (OVCAR-8 [8]): 47.5%
growth at 10 µM (NCI-H322M): 96.3%
GI50 (OVCAR-8 [9]): 5.07 µM
TGI (OVCAR-8 [9]): > 100 µM
CC50 (OVCAR-8 [9]; [17]): > 100 µM
GI50 (BT-549): 12.2 µM
LC50 (BT-549): > 100 µM
TGI (BT-549): 93.5 µM
GI50 (A498): 9.31 µM
TGI (A498): 50.3 µM
CC50 (A498; [17]): > 100 µM
residual activity [10]: 24%
GI50 (U-251): 5.38 µM
TGI (U-251): 42.9 µM
CC50 (U-251; [17]): > 100 µM
GI50 (SF-539): 2.18 µM
TGI (SF-539): 53.7 µM
CC50 (SF-539; [17]): > 100 µM
growth at 10 µM (ACHN [11]): 46.5%
GI50 (HOP-62): 5.64 µM
TGI (HOP-62): > 100 µM
CC50 (HOP-62; [17]): > 100 µM
GI50 (KM12 [12]): 5.26 µM
TGI (KM12 [12]): 49.5 µM
CC50 (KM12 [12]; [17]): > 100 µM
growth at 10 µM (A549 [13]): 47.1%
GI50 (ACHN [14]): 3.85 µM
TGI (ACHN [14]): > 100 µM
CC50 (ACHN [14]; [17]): > 100 µM
GI50 (K562): 0.07 µM
LC50 (K562): > 100 µM
TGI (K562): > 100 µM
TGI (PC-3): > 100 µM
CC50 (PC-3; [17]): > 100 µM
growth at 10 µM (UO-31): 51.5%
GI50 (SNB-75): 11.9 µM
TGI (SNB-75): > 100 µM
CC50 (SNB-75; [17]): > 100 µM
GI50 (HCT-15): 4.63 µM
TGI (HCT-15): 84.3 µM
CC50 (HCT-15; [17]): > 100 µM
growth at 10 µM (TK-10 [15]): 127%
GI50 (OVCAR-3): 2.34 µM
TGI (OVCAR-3): 12.5 µM
CC50 (OVCAR-3; [17]): > 100 µM
GI50 (HOP-92): 22.5 µM
TGI (HOP-92): > 100 µM
CC50 (HOP-92; [17]): > 100 µM
GI50 (OVCAR-5): 29.3 µM
TGI (OVCAR-5): > 100 µM
CC50 (OVCAR-5; [17]): > 100 µM
growth at 10 µM (KM12 [16]): 61%
